# Sampled rows, rich in hits. Any-hit rate of the full collection: about 2.5%.
# Diaphorase inh = diaphorase inhibitors and chemical oxidizers, primary screen, counter-screen for diaphorase-coupled primary assays, biochemical, uHTS, resorufin fluorescence; inhibition, % at 20 µM; actives 0.69% (n = 190,000); diaphorase resazurin-to-resorufin fluorescence, NADH, 16 min; bacterial (C. kluyveri) enzyme, not human;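 active means primary screen inhibition at 20 µM above a set limit, cut at about 50% in these data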;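 further: plate controls were DMSO with full reaction for no effect and wells lacking NADH for full effect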
#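 Benchmarks: positive control wells lacking NADH, neutral wells with DMSO only. System: bacterial diaphorase enzyme (C. kluyveri). Input: 0.14 U/mL diaphorase, enzyme working solution. Detection: resorufin fluorescence, excitation 544 nm, emission 590 nm. Times: 16-min room-temperature incubation before reading.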
# FLuc stim CS = FLuc activators, initial screening, artefact control for FLuc-dependent activation tests, biochemical, ATPlite luminescence; ATPlite luciferase biochemical, 10 min; 0 = ATP-free wells, 1 = DMSO control; activation factor at 10 µM; 200,000 tested, under 10 active; AID 1027, 2008;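 active means luciferase activation factor, scaled between plate controls, of at least 2 with compound at 10 µM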
# Target sequence (P08659 whole entry, looked up): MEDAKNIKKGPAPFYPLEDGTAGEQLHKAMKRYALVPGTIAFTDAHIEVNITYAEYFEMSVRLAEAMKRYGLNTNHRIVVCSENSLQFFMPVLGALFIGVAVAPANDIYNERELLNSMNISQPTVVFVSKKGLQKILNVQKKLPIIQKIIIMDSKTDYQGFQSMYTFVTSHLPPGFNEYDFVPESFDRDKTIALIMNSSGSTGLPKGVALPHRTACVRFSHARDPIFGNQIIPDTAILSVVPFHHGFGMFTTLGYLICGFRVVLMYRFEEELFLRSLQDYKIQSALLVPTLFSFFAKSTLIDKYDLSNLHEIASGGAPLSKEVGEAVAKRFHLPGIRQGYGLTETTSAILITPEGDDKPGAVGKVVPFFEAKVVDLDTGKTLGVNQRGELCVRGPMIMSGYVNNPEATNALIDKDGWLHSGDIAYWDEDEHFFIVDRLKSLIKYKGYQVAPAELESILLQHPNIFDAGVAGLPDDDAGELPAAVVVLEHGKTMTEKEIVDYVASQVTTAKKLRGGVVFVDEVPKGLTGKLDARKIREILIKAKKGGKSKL
#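 assay system = Luciferase/luciferin detection reagent, cell-free biochemical luciferase assay | also added = ATP substrate | times = 10 min post-reagent at room temperature | measured by = luminescence from luciferase reaction | measure = luciferase activation, seen as luminescence increase over controls | benchmarks = low control with PBS replacing ATP, high control enzyme plus ATP without compound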
# FLuc inhib CS = firefly luciferase enzyme inhibitors, primary screen, artefact control for luciferase-based inhibitor screens, biochemical, luminescence, ATPLite; 10 min; actives 1.5% (n = 200,000); inhibition, % at 10 µM; Luciferin 4-monooxygenase (Photinus pyralis), P08659;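 active means inhibition above about 50% when tested at 10 µM, limit read from the data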
# PMI act hi M6P = human PMI activators, high substrate, primary screen, biochemical, fluorescence intensity, near-saturating mannose 6-phosphate; actives 0.34% (n = 190,000); coupled PMI enzyme assay, resazurin fluorescence, 20 min; stronger effect = higher value; 1 = untreated enzyme, 0 = substrate-free blank; Mannose-6-phosphate isomerase (Homo sapiens), P34949; activation factor at 20 µM;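 active means activation factor of 2 or more at 20 µM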
#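 Material: human phosphomannose isomerase with PGI, G6PDH, diaphorase coupling enzymes; amount: PMI at 15 ng/mL final; also added: Mannose-6-phosphate 1.0 mM (near-saturating) plus 0.22 mM NADP+; incubation: enzyme reaction with compound 20 min at room temperature; signal: resorufin fluorescence (Ex 544/Em 590 nm) from resazurin via diaphorase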
# Diaph act CS = compounds boosting diaphorase resazurin reduction – biochemical, uHTS, resorufin fluorescence, counter-screen for diaphorase-coupled primary assays, primary screen; actives 0.005% (n = 190,000); AID 1229, 2008; Diaphorase/resazurin coupled assay, 16 min; stronger effect = higher value; 1 = vehicle wells, 0 = NADH-free wells; activation factor at 20 µM;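 active means diaphorase activity raised at least twofold by the compound at 20 µM; inactive means activation factor below 2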
#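 Assay system: Purified diaphorase enzyme from Clostridium kluyveri | Amount: Enzyme 0.07 U/mL final | Dosing: Compound 20 µM once, DMSO 1% | Timing: 16 min reaction at room temperature | Detection: Fluorescence, excitation 544 nm and emission 590 nm | Evaluation: Higher resorufin formation from activation or reduction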
# PMI activator = activators of human PMI, primary screen, biochemical, fluorescence intensity, near-Km mannose 6-phosphate. Mannose-6-phosphate isomerase (Homo sapiens), P34949. purified human PMI, coupled resazurin fluorescence, 20 min; stronger effect = higher value; 1 = vehicle control, 0 substrate-free wells. activation factor at 20 µM. actives 0.005% (n = 190,000). AID 1214, 2008;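 active means activation factor of 2 or more at 20 µM, relative to plate controls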
# * marks the source's active call; other numbers are inactive results.
SMILES,Diaphorase inh,FLuc stim CS,FLuc inhib CS,PMI act hi M6P,Diaph act CS,PMI activator
Cc1noc(C)c1COc1ccc(C(=O)OCC(=O)Nc2ccc3ccccc3c2)cc1,8,1,0,1,0.9,0.9
CC(NC(=O)CCc1ccc(S(=O)(=O)NC2CCCCC2)cc1)c1ccccc1 (configuration not stated),6,1.1,-5,1.1,0.9,1
Cc1ccc(C(=O)Nc2nc(=O)n(C(=O)CC(C)C)s2)cc1,11,0.9,5,1,0.9,0.9
CN(C)c1ccc(N/C=C/C(=O)C(C)(C)C)cc1,17,0.8,24,0.9,0.8,0.8
O=C(O)c1ccccc1-c1ccccc1C(=O)NNc1ccccc1,5,1.1,-6,2.9*,0.9,1.7
CCOC(=O)c1sc2nc(C(C)C)c3c(c2c1N)CC(C)(C)OC3,55*,1.1,-9,1,0.5,1.1
CC1(C)Cc2c(sc(NC(=O)c3ccc(Br)o3)c2C#N)CO1,6,0.4,64*,1,0.9,1
N/C(=N\OC(=O)c1ccc(Cl)cc1Cl)c1ccc(Cl)cc1,-2,0.5,54*,1,1,1
COc1ccc(N=CC2=C(O)c3ccccc3C2=O)cc1,14,0.1,92*,0.9,0.9,0.9
CCc1ccc(NC(=O)c2noc3c2CCC3)cc1,11,0.4,64*,1,0.9,1
N/C(=N\OCc1ccc([N+](=O)[O-])cc1)c1ccccn1,-8,0,96*,1.2,1.1,1.3
O=C(O)c1ccccc1-c1ccccc1C(=O)Nc1ccccc1,4,1.1,-5,1,1,1
CCN(CC)c1ccc(C=NCCc2ccc(S(N)(=O)=O)cc2)cc1,-2,1,1,1,1,1
CCCCN(CC)C(=O)CSc1nc2n[nH]c(C)c2c(=N)n1-c1cccc(C)c1,66*,1,-1,0.9,0.3,0.8
Cc1ccc(S(=O)(=O)NNC(=O)c2cccs2)c(C)c1,8,1,-2,1.1,0.9,1.1
CCOC(=O)N1CCC(N(CCN(C)C)C(=S)Nc2ccccc2OCC)CC1,-6,1,-3,1,1.1,1.1
CC(=O)Nc1ccc(NC(=O)c2c(C)nc3ccccn23)cc1,9,1,-3,0.9,0.9,1
CSC1=NC(C(Cl)(Cl)Cl)N=C(c2ccc(C)cc2)N1 (configuration not stated),9,1,1,2.3*,0.9,1.9
Nc1ccc2oc(-c3ccccc3Cl)nc2c1,14,0.3,75*,0.8,0.9,0.9
COc1cc(O)c2c(c1)OC(c1ccc(O)cc1)CC2=O (configuration not stated),57*,1,-4,0.7,0.4,1
Cc1ccc(C(=O)/C=C/c2ccccc2)o1,10,0.3,72*,0.9,0.9,0.9
O=C(Nc1ccc2oc(-c3ccccc3)nc2c1)C1CCCO1 (configuration not stated),4,0.5,50*,1,1,1.1
O=C1/C(=C/Nc2ccc3c(c2)OCO3)CCc2ccccc21,75*,0.1,94*,0.2,0.3,0
CCOc1cc(C=O)cc(Br)c1OCC(=O)NCCc1ccccc1,16,1.1,-7,0.8,0.8,0.9
CCCc1ccc(-c2ccc(F)c(N)c2)nc1,3,0.1,90*,1,1,1
SMILES,Diaphorase inh,FLuc stim CS,FLuc inhib CS,PMI act hi M6P,Diaph act CS,PMI activator
CCOc1cc(/C=N/Nc2ccccc2Cl)ccc1OCC(=O)O,-2,1,-2,3.1*,1,1.9
COc1ccc(C(=O)N/N=C/c2c(CO)cnc(C)c2O)cc1,15,0.6,35,1.4,0.9,1.1
COC(=O)c1ccc(NC(C)=O)cc1O,6,1.1,-8,1,0.9,1
COc1ccc(NC(=O)c2ccc(-c3ccc(OC)cc3)s2)cc1,24,1,-4,1.1,0.8,1.1
CCCOc1ccc(NC(=O)C2CC(=O)N/C(=N/N=C(C)/C=C/c3ccc(N(C)C)cc3)S2)cc1 (configuration not stated),23,0.9,8,0.9,0.8,0.9
COc1ccc(Cc2nnc(NC(=O)C(C)(C)C)s2)cc1,2,1,-4,1.1,1,1
CCCCCCCCCCCCCCCCn1cc[n+](C)c1,-225,1.1,-5,1.1,3.2*,1.1
CC(=O)Nc1ccc(OCC(=O)N(CC(C)C)C2CCS(=O)(=O)C2)cc1 (configuration not stated),10,1,-4,1.1,0.9,1.3
CN(Cc1ccccc1)C(=O)c1ccc([N+](=O)[O-])o1,6,1,0,0.9,0.9,0.8
Cc1cc(NC(=O)CSc2ccc(-c3nc4cc(C)c(C)cc4[nH]3)cn2)no1,-11,0.4,61*,1,1.1,1
Nc1cccc(-c2nc3ccccc3s2)c1,14,0.2,76*,1,0.9,1
O=C(c1ccc(C(F)(F)F)cc1)C1CCCN(C(=O)CCc2cnccn2)C1 (configuration not stated),9,1,-1,0.9,0.9,0.8
Cc1ccsc1/C=C/c1ccc2ccccc2n1,5,0.6,39,1.1,0.9,1.1
Cc1ccc2c(c1)C1CN(C)CCC1N2C(=O)COc1ccc(N(C)C(=O)C(C)(C)C)cc1 (configuration not stated),10,1.1,-6,0.9,0.9,0.9
COc1cccc(NC(=O)/C=C/c2ccco2)c1,17,0.6,45,0.8,0.8,0.8
CCNC(=S)NNC(=O)c1cc(-c2cccc(OC)c2)nc2ccccc12,-2,0.2,83*,1.2,1,1.1
CC(=O)Nc1ccc(C(=S)NCCCO)cc1,-7,1,-2,1.1,1.1,1.1
Cc1cc(/C=N/NC(=O)c2cccc([N+](=O)[O-])c2)c(C)n1-c1ccccc1,15,0.3,66*,1,0.9,1

# From PubChem BioAssay
